Results on four compounds are retold here after ChEMBL document CHEMBL3763086, “Salicylanilide N-monosubstituted carbamates: Synthesis and in vitro antimicrobial activity” (2016).

Holding throughout (assay type): functional
In test [1] the test system is Klebsiella pneumoniae. The test is described as follows: Antibacterial activity against Klebsiella pneumoniae D 11750/08 after 24 hrs by microbroth dilution method. As to conditions: D 11750/08, 24 h. The method in brief:
(§1)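 Microbroth dilution modified per M07-A07 in Mueller-Hinton broth, pH 7.4 (±0.2). Inoculum in sterile water adjusted to 0.5 McFarland. MIC taken as growth reduction of at least 90% (IC90) versus control, read visually and at 540 nm after 24 and 48 h incubation in the dark.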
In general terms: Broth dilution looks for growth in wells or tubes with falling amounts of substance.

Test [2] deals with Pichia kudriavzevii. Put plainly: Antifungal activity against Candida krusei E28 after 24 hrs by microbroth dilution method. The following applies: E28, 24 h.
Test [3] relates to Candida tropicalis. The test is described as follows: Antifungal activity against Candida tropicalis 156 after 24 hrs by microbroth dilution method. As to conditions: Candida tropicalis, 156, 24 h.
The test system of test [4] is Lichtheimia corymbifera. The test is described as follows: Antifungal activity against Absidia corymbifera 272 after 48 hrs by microbroth dilution method. As to conditions: Lichtheimia corymbifera, 272, 48 h.
In test [5] the test system is Candida albicans. The test is described as follows: Antifungal activity against Candida albicans ATCC 44859 after 24 hrs by microbroth dilution method. The following applies: ATCC 44859, 24 h.
The subject of test [6] is Enterococcus sp. The test is described as follows: Antibacterial activity against Enterococcus sp. J 14365/08 after 24 hrs by microbroth dilution method. The following applies: J 14365/08, 24 h. The method in brief: as §1
For test [7], the system named is Klebsiella pneumoniae. The test is described as follows: Antibacterial activity against Klebsiella pneumoniae D 11750/08 after 48 hrs by microbroth dilution method. As to conditions: D 11750/08, 48 h. The gist of the method:
as §1

In test [8] the test system is Staphylococcus aureus. The test is described as follows: Antibacterial activity against methicillin-resistant Staphylococcus aureus H 5996/08 after 48 hrs by microbroth dilution method. The following applies: H 5996/08, 48 h. The method in brief:
(§2)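 Microdilution broth method modified after M07-A07 in Mueller-Hinton broth adjusted to pH 7.4 (±0.2). Inoculum prepared in sterile water to 0.5 McFarland (1.5 × 10^8 CFU/mL). MIC taken as growth reduction versus control (IC95 per table header), read visually and spectrophotometrically at 540 nm after 24 and 48 h incubation in the dark.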

Test [9] has as its system Nakaseomyces glabratus. The test is described as follows: Antifungal activity against Candida glabrata 20/I after 24 hrs by microbroth dilution method.
The subject of test [10] is Candida tropicalis. Put plainly: Antifungal activity against Candida tropicalis 156 after 48 hrs by microbroth dilution method. The following applies: Candida tropicalis, 156, 48 h.
Test [11] has as its system Klebsiella pneumoniae. Put plainly: Antibacterial activity against ESBL-positive Klebsiella pneumoniae J 14368/08 after 24 hrs by microbroth dilution method. The following applies: J 14368/08, 24 h. The gist of the method: as §1
Test [12] concerns Staphylococcus epidermidis. The test is described as follows: Antibacterial activity against Staphylococcus epidermidis H 6966/08 after 24 hrs by microbroth dilution method. As to conditions: H 6966/08, 24 h. The gist of the method:
as §1

Test [13] has as its system Trichophyton mentagrophytes. Put plainly: Antifungal activity against Trichophyton mentagrophytes 445 after 120 hrs by microbroth dilution method. As to conditions: Trichophyton mentagrophytes, 445, 120 h.
In test [14] the test system is Escherichia coli. The test is described as follows: Antibacterial activity against Escherichia coli CCM 4517 after 48 hrs by microbroth dilution method. The following applies: CCM 4517, 48 h. The method in brief: as §1
Test [15] deals with Enterococcus sp. The test is described as follows: Antibacterial activity against Enterococcus sp. J 14365/08 after 48 hrs by microbroth dilution method. The following applies: J 14365/08, 48 h. The method in brief: as §1
Test [16] concerns Trichosporon asahii. Put plainly: Antifungal activity against Trichosporon asahii 1188 after 48 hrs by microbroth dilution method. The following applies: Trichosporon asahii, 1188, 48 h.
Test [17] deals with Trichophyton mentagrophytes. The test is described as follows: Antifungal activity against Trichophyton mentagrophytes 445 after 72 hrs by microbroth dilution method. As to conditions: Trichophyton mentagrophytes, 445, 72 h.
The test system of test [18] is Pichia kudriavzevii. Put plainly: Antifungal activity against Candida krusei E28 after 48 hrs by microbroth dilution method. The following applies: E28, 48 h.
Test [19] deals with Staphylococcus aureus. Put plainly: Antibacterial activity against methicillin-resistant Staphylococcus aureus H 5996/08 after 24 hrs by microbroth dilution method. The following applies: H 5996/08, 24 h. The gist of the method: as §2
Test [20] has as its system Candida albicans. Put plainly: Antifungal activity against Candida albicans ATCC 44859 after 48 hrs by microbroth dilution method. The following applies: ATCC 44859, 48 h.
Test [21] concerns Escherichia coli. Put plainly: Antibacterial activity against Escherichia coli CCM 4517 after 24 hrs by microbroth dilution method. As to conditions: CCM 4517, 24 h. The method in brief: as §1
The test system of test [22] is Nakaseomyces glabratus. The test is described as follows: Antifungal activity against Candida glabrata 20/I after 48 hrs by microbroth dilution method.
The test system of test [23] is Staphylococcus epidermidis. The test is described as follows: Antibacterial activity against Staphylococcus epidermidis H 6966/08 after 48 hrs by microbroth dilution method. The following applies: H 6966/08, 48 h. The gist of the method:
as §1

Test [24] concerns Klebsiella pneumoniae. Put plainly: Antibacterial activity against ESBL-positive Klebsiella pneumoniae J 14368/08 after 48 hrs by microbroth dilution method. As to conditions: J 14368/08, 48 h. The method in brief:
as §1

The test system of test [25] is Trichosporon asahii. The test is described as follows: Antifungal activity against Trichosporon asahii 1188 after 24 hrs by microbroth dilution method. As to conditions: Trichosporon asahii, 1188, 24 h.
For test [26], the system named is Staphylococcus aureus. Put plainly: Antibacterial activity against Staphylococcus aureus CCM 4516/08 after 24 hrs by microbroth dilution method. As to conditions: CCM 4516/08, 24 h. The method in brief:
as §1

For test [27], the system named is Staphylococcus aureus. Put plainly: Antibacterial activity against Staphylococcus aureus CCM 4516/08 after 48 hrs by microbroth dilution method. As to conditions: CCM 4516/08, 48 h. The method in brief: as §2
Test [28] deals with Lichtheimia corymbifera. The test is described as follows: Antifungal activity against Absidia corymbifera 272 after 24 hrs by microbroth dilution method. As to conditions: Lichtheimia corymbifera, 272, 24 h.

Structures are written as SMILES. Converted amounts (≈) assume the structure as drawn.

As a reminder, the MIC is the smallest concentration in the dilution series that meets the test's criterion for growth inhibition. Higher therefore signals a need for much substance. Regarding `O=C(NCCc1ccccc1)Oc1ccc(Cl)cc1C(=O)Nc1ccc(F)cc1`, the MIC in the test with Klebsiella pneumoniae [1] is greater than 500 µM; in the test with Pichia kudriavzevii [2], 125 µM (≈ 51.6 µg/mL); against Candida tropicalis [3] it was greater than 500 µM; with Lichtheimia corymbifera [4], greater than 500 µM; against Candida albicans [5] it was 250 µM (≈ 103 µg/mL); with Enterococcus sp. [6], greater than 500 µM. Further, the MIC against Klebsiella pneumoniae [7] was greater than 500 µM; in the test on Staphylococcus aureus [8], 62.5 µM (≈ 25.8 µg/mL); against Nakaseomyces glabratus [9], 125 µM (≈ 51.6 µg/mL); against Candida tropicalis [10], greater than 500 µM; against Klebsiella pneumoniae [11], greater than 500 µM; in test [12], 15.6 µM (≈ 6.45 µg/mL). In addition, the MIC (in [13]; in the test on Escherichia coli [14]; in the test with Enterococcus sp. [15]; with Trichosporon asahii [16]; in [17]; against Pichia kudriavzevii [18]) was greater than 500 µM throughout. For the same compound, the MIC against Staphylococcus aureus [19] was 15.6 µM (≈ 6.45 µg/mL); against Candida albicans [20], greater than 500 µM; in the test with Escherichia coli [21], greater than 500 µM; in the test on Nakaseomyces glabratus [22], greater than 500 µM; in test [23] it was 15.6 µM (≈ 6.45 µg/mL); against Klebsiella pneumoniae [24], greater than 500 µM. Further, the minimal inhibitory concentration (MIC) against Trichosporon asahii [25] is 125 µM (≈ 51.6 µg/mL); in the test with Staphylococcus aureus [26], 7.81 µM (≈ 3.22 µg/mL); in the test with Staphylococcus aureus [27] it was 15.6 µM (≈ 6.45 µg/mL); in the test on Lichtheimia corymbifera [28], greater than 500 µM.
For `C[C@@H]1[C@H](O)[C@@H](C)/C=C/C=C/C=C/C=C/C=C/C=C/C=C/[C@H](O[C@@H]2O[C@H](C)[C@@H](O)[C@H](N)[C@@H]2O)C[C@@H]2O[C@](O)(C[C@@H](O)C[C@@H](O)[C@H](O)CC[C@@H](O)C[C@@H](O)CC(=O)O[C@H]1C)C[C@H](O)[C@H]2C(=O)O` [AMPHOTERICIN B], the MIC in the test on Pichia kudriavzevii [2] was found to be 1.95 µM (≈ 1.8 µg/mL); against Candida tropicalis [3] it was 1.95 µM (≈ 1.8 µg/mL); in the test on Lichtheimia corymbifera [4], 7.81 µM (≈ 7.22 µg/mL); in the test on Candida albicans [5] it was 0.12 µM (≈ 0.111 µg/mL); with Nakaseomyces glabratus [9] it was 0.98 µM (≈ 0.906 µg/mL); against Candida tropicalis [10] it was 1.95 µM (≈ 1.8 µg/mL). In addition, the MIC in test [13] worked out at 1.95 µM (≈ 1.8 µg/mL); against Trichosporon asahii [16], 0.98 µM (≈ 0.906 µg/mL); in test [17], 1.95 µM (≈ 1.8 µg/mL); with Pichia kudriavzevii [18], 1.95 µM (≈ 1.8 µg/mL); in the test on Candida albicans [20], 0.49 µM (≈ 0.453 µg/mL); with Nakaseomyces glabratus [22], 1.95 µM (≈ 1.8 µg/mL). For the same compound, the minimum inhibitory concentration (MIC) against Trichosporon asahii [25] is 0.49 µM (≈ 0.453 µg/mL); in the test with Lichtheimia corymbifera [28] it was 7.81 µM (≈ 7.22 µg/mL).
Turning to `OC(Cn1cncn1)(Cn1cncn1)c1ccc(F)cc1F` [FLUCONAZOLE], the minimal inhibitory concentration (MIC) against Pichia kudriavzevii [2] is 125 µM (≈ 38.3 µg/mL); with Candida tropicalis [3], greater than 500 µM; against Lichtheimia corymbifera [4], greater than 500 µM; against Candida albicans [5] it was 0.24 µM (≈ 0.0735 µg/mL); against Nakaseomyces glabratus [9], 31.2 µM (≈ 9.57 µg/mL); in the test on Candida tropicalis [10], greater than 500 µM. The MIC in [13] was 125 µM (≈ 38.3 µg/mL); in the test with Trichosporon asahii [16], 500 µM (≈ 153 µg/mL); in test [17] it was 7.81 µM (≈ 2.39 µg/mL); against Pichia kudriavzevii [18] it was 250 µM (≈ 76.6 µg/mL); in the test with Candida albicans [20], 0.24 µM (≈ 0.0735 µg/mL); against Nakaseomyces glabratus [22], 500 µM (≈ 153 µg/mL). Also, the MIC with Trichosporon asahii [25] was 250 µM (≈ 76.6 µg/mL); in the test with Lichtheimia corymbifera [28], greater than 500 µM.
Consider `CC1(C)S[C@@H]2[C@H](NC(=O)Cc3ccccc3)C(=O)N2[C@H]1C(=O)O` [PENICILLIN G], for which the MIC with Klebsiella pneumoniae [1] is 500 µM (≈ 167 µg/mL); against Enterococcus sp. [6] it was 7.81 µM (≈ 2.61 µg/mL); in the test with Klebsiella pneumoniae [7], 500 µM (≈ 167 µg/mL); against Staphylococcus aureus [8], 125 µM (≈ 41.8 µg/mL); in the test on Klebsiella pneumoniae [11], greater than 500 µM; in test [12] it was 250 µM (≈ 83.6 µg/mL). Moreover, the MIC in the test with Escherichia coli [14] is 125 µM (≈ 41.8 µg/mL); with Enterococcus sp. [15] it was 15.6 µM (≈ 5.22 µg/mL); with Staphylococcus aureus [19] it was 62.5 µM (≈ 20.9 µg/mL); with Escherichia coli [21] it was 125 µM (≈ 41.8 µg/mL); in [23] it was 250 µM (≈ 83.6 µg/mL); in the test on Klebsiella pneumoniae [24], greater than 500 µM. Also, the minimal inhibitory concentration (MIC) against Staphylococcus aureus [26] and with Staphylococcus aureus [27] was 0.98 µM (≈ 0.328 µg/mL) throughout.
